According to paper PMC4567406 (Journal of medicinal chemistry, 2015):
Entries after “also recorded” stand apart in the source; their conditions may differ. Values belong to the compound of their own block, whether it stands above or below them.

Legend:
[1] = target: T1, IDH1(R132H) (Homo sapiens, UniProt O75874, R132H); experiment: IDH1; type: biochemical; conditions: for Fold less active than compound 4: IDH1(R132H) Ki compared with compound 4
Method in brief: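 E. coli-expressed, column-purified IDH1(R132H) (100 nM) in 50 mM HEPES pH 7.5 with 4 mM MgCl2, 100 µM NADPH and graded inhibitor. After 5 min preincubation, 1 mM α-KG was added to start the reaction. NADPH consumption was read at 340 nm every 30 s. IC50s came from dose-response fits. Ki was derived by Cheng-Prusoff (Km 0.965 mM), or by Morrison tight-binding fitting when IC50 <1 µM. Values are means of ≥3 independent runs.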

[2] = tested on: HT1080 cells (IDH1 R132C); experiment: D2HG production inhibition in HT1080 cells; type: cell-based, human; conditions: treated 2 days (48h)
Method in brief: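 HT1080 cells (10^5/well) grown in DMEM with 10% dialyzed FBS and exposed to increasing test-compound concentrations for 48h. Culture medium was collected, diluted with MeOH and centrifuged (20,000 rpm, 3 min). D2HG in the supernatant was quantified by HPLC-MS.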

[3] = tested on: HT1080 cells (IDH1 R132C); experiment: Histone lysine methylation levels, Western blot; type: cell-based, human; conditions: treated 4 days
Method in brief: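 After 4 days of test-compound exposure, histones were extracted from treated and control HT1080 cells. Extracts were analysed by Western blot using antibodies to total human histone H3 and to specific methylated lysine marks.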

[4] = tested on: BT142 glioma cells with IDH1 R132H mutation; experiment: Proliferation of glioma stem-like cells; type: cell-based; conditions: 14 days
[5] = tested on: BXD-3752 glioma cells without an IDH1 mutation; experiment: Proliferation of glioma stem-like cells; type: cell-based; conditions: BXD-3752, no IDH1 mutation, 14 days
[6] = tested on: IDH1 mutated cancer cells; conditions: cited from earlier work
[7] = target: T1, IDH1(R132H); experiment: Steady-state enzyme kinetic study; type: biochemical
[8] = target: T1, IDH1(R132H); experiment: Isothermal titration calorimetry; type: binding
[9] = IDH1(R132H) 100 μM without NADPH, 298K
[10] = IDH1(R132H) 100 μM without NADPH, 298K, pH 7.4

T1 sequence (O75874 whole entry R132H): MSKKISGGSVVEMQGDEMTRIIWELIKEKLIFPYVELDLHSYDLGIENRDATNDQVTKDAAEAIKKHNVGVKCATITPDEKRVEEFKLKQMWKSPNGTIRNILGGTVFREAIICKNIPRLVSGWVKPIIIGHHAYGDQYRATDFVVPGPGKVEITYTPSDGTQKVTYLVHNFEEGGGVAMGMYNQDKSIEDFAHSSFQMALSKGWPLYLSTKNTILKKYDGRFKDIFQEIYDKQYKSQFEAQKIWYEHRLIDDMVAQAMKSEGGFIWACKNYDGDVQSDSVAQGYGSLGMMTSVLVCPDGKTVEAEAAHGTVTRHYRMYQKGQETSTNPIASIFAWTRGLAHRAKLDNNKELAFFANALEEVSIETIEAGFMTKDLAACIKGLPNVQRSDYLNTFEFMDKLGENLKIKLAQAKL

SMILES: O=C(O)CN1C(=O)/C(=C\c2ccc(=O)[nH]c2)NC1=S [Compound 20]
Inhibitory activity against IDH1(R132H) in words [1]: none of these compounds are active
Effect on production of D2HG [2]: did not significantly reduce D2HG
Effect on histone lysine methylation levels (H3K4me3, H3K4me2, H3K27me2, H4K20me2) [3]: did not significantly affect histone methylation levels; also recorded: did not significantly reduce

SMILES: O=C1C(=Cc2ccc(O)c(O)c2)NC(=S)N1Cc1ccccc1 [Compound 4, 3-benzyl-5-(3,4-dihydroxybenzylidene)-2-thiohydantoin]
Ki [1]: 4.7 µM

SMILES: Cc1ccccc1C(C(=O)NC1CCCCC1)N(C(=O)Cn1ccnc1C)c1cccc(F)c1 (stereo not shown) [Compound 1, reference compound]
Effect on proliferation / neurosphere formation of glioma stem-like cells [4]: inhibited neurosphere formation; also recorded: can inhibit growth
Effect on proliferation / neurosphere formation of glioma stem-like cells [5]: did not affect neurosphere formation
Effect on proliferation of IDH1 mutated cancer cells [6]: can also inhibit proliferation

SMILES: COc1ccc(/C=C2/NC(=S)N(c3ccccc3)C2=O)cc1OC [Compound 6]
Inhibitory activity against IDH1(R132H) in words [1]: inactive

SMILES: CN1C(=O)/C(=C\c2ccc(=O)[nH]c2)NC1=S [Compound 16]
Effect on production of D2HG [2]: significantly reduced the production of D2HG; also recorded: significantly reduced amount of D2HG
Effect on proliferation / neurosphere formation of glioma stem-like cells [4]: inhibited neurosphere formation; also recorded: significantly inhibit proliferation
Effect on proliferation / neurosphere formation of glioma stem-like cells [5]: did not affect neurosphere formation; also recorded: did not have activity

SMILES: COc1ccc(CN2C(=O)/C(=C\c3ccc(OC)c(OC)c3)NC2=S)cc1 [Compound 7]
Inhibitory activity against IDH1(R132H) in words [1]: inactive

SMILES: O=C1/C(=C\c2ccc(O)c(O)c2)NC(=S)N1Cc1ccc(O)cc1 [Compound 9]
Fold less active than compound 4 [1]: ~ 3 fold

SMILES: CN1C(=O)/C(=C\c2ccc(=O)[nH]c2)N(C)C1=S [Compound 41]
Fold activity reduction compared to compound 16 ([1]; IDH1(R132H) Ki compared with compound 16): 22 fold

More lines, main results first:

Inhibitory activity against IDH1(R132H) in words [1]: Complete loss of activity
SMILES: O=C1NC(=O)/C(=C\c2ccc(=O)[nH]c2)N1 [Compound 38]

Inhibitory activity against IDH1(R132H) in words [1]: Complete loss of activity
SMILES: COc1ccc(/C=C2/NC(=O)NC2=O)cn1 [Compound 37]

Inhibitory activity against IDH1(R132H) in words [1]: Loss of activity
SMILES: O=C1NC(=S)N/C1=C/c1ccnc(Br)c1 [Compound 32]

Inhibitory activity against IDH1(R132H) in words [1]: completely lose the inhibitory activity
SMILES: CSC1=N/C(=C/c2ccc(=O)[nH]c2)C(=O)N1 [Compound 40]

Fold less active than compound 4 [1]: ~ 3 fold
SMILES: O=C1/C(=C\c2ccc(O)c(O)c2)NC(=S)N1c1ccccc1 [Compound 8]

Inhibitory activity against IDH1(R132H) in words [1]: inactive
SMILES: COc1ccc(/C=C2/NC(=S)N(Cc3ccccc3)C2=O)cn1 [Compound 11]

Inhibitory activity against IDH1(R132H) in words [1]: inactive
SMILES: NC1=N/C(=C/c2ccc(=O)[nH]c2)C(=O)N1 [Compound 39]

Inhibitory activity against IDH1(R132H) in words [1]: inactive
SMILES: O=C1/C(=C\c2cccnc2)NC(=S)N1Cc1ccccc1 [Compound 10]

Inhibitory activity against IDH1(R132H) in words [1]: none of these compounds are active
SMILES: COc1ccc(/C=C2/NC(=S)N(CC(=O)O)C2=O)cn1 [Compound 19]

Mode of action against the cofactor NADPH ([7]; variable NADPH, Michaelis-Menten plot): noncompetitive
Mode of action against the substrate α-KG ([7]; variable α-KG, Lineweaver-Burk plot): competitive
calculated ΔS of binding [8, 9]: 95.0 J K^−1 mol^−1
ΔG of binding [8, 9]: -7.12 kcal/mol
Ka (affinity constant) [8, 10]: 168000 M⁻¹
ΔH of binding [8, 10]: -0.359 kcal/mol
ΔH of binding ([8]; IDH1(R132H) 133 μM in the presence of NADPH (300 μM)): -0.598 kcal/mol
SMILES: O=C1NC(=S)N/C1=C/c1ccc(=O)[nH]c1 [Compound 18]
Effect on production of D2HG [2]: significantly reduced the production of D2HG; also recorded: significantly reduced amount of D2HG
Effect on histone lysine methylation levels (H3K4me3, H3K4me2, H3K27me2, H4K20me2) [3]: significantly reduced methylation levels; also recorded: significantly reduce the methylation levels
Effect on proliferation / neurosphere formation of glioma stem-like cells [4]: inhibited neurosphere formation; also recorded: significantly inhibit proliferation
Effect on proliferation / neurosphere formation of glioma stem-like cells [5]: did not affect neurosphere formation; also recorded: did not have activity
